{"source": "paper PMC10194142", "about": "(Virus Research, 2023)", "key": {"[1]": {"system": "ZIKV (MR-766)", "assay": "ZIKV RNA replication in infected Huh-7 cells by RT-qPCR", "type": "cell-based, Zika virus", "conditions": "for inhibition of ZIKV replication (ZIKV RNA level): 0.2, 0.69, 2, 6 μM for 72 h, Huh-7, MOI 0.1; for EC50: Zika virus, Huh-7, 72 h; for Selectivity index (SI = CC50/EC50): Huh-7 cells"}, "[2]": {"molecular_target": "T1, ZIKV NS2B-NS3 protease (Zika virus, UniProt Q32ZE1)", "T1 sequence (Q32ZE1 with tags, fused parts or gaps DEL1468-1489/Y1490G/V1491G/Y1492G/V1493G/K1494S/T1495G/K1497G/R1498G)": "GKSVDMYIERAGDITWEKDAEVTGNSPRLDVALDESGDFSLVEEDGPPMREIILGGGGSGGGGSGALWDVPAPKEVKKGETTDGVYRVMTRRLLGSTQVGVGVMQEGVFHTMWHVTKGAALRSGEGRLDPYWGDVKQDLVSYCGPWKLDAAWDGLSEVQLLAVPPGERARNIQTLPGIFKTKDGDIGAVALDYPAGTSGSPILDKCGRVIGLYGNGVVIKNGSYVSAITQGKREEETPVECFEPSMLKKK", "assay": "Kinetic analysis of inhibition mechanism", "type": "biochemical", "conditions": "for inhibition mechanism: 75 μM compound, 5 μM protease, Boc-KKR-AMC 0 to 20 μM; for Kcat / Vmax value: protease with 75 μM compound; for Kcat: untreated protease 0.0142; for Vmax value: untreated protease 0.071", "how_it_was_run": "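Purified His-tagged NS2B-NS3 protease was expressed in E. coli BL21(DE3). 5 μM protease was preincubated with 75 μM test compound in cleavage buffer for 30 min at 37 °C. Boc-KKR-AMC at 0–20 μM was then added for 1 h at 37 °C. Released AMC was read at ex 355 / em 455 nm against an AMC standard curve. Mechanism was assigned from Lineweaver-Burk plots.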"}, "[3]": {"assay": "Cell viability by ATPlite", "type": "cell-based", "conditions": "human, Huh-7 cells"}, "[4]": {"molecular_target": "T1, ZIKV NS2B-NS3 protease", "assay": "ZIKV NS2B-NS3 enzyme-based fluorescence peptide cleavage assay", "type": "biochemical", "conditions": "for protease activity inhibition efficacy in screening: inhibitor concentration of 50 μM, 5 μM protease, 10 μM substrate", "how_it_was_run": "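His-tagged NS2B-NS3 protease was expressed in E. coli BL21(DE3) and purified by metal-affinity chromatography. Test compound at 6.25–100 μM was incubated with 5 μM protease in cleavage buffer for 30 min at 37 °C, then with 10 μM Boc-KKR-AMC for 1 h. AMC fluorescence was read at ex 355 / em 455 nm. Activity is expressed as % of the protease-alone control.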"}, "[5]": {"system": "ZIKV", "assay": "ZIKV-infected ICR suckling mouse model", "type": "in vivo", "how_it_was_run": "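Six-day-old ICR suckling mice (n = 6 per group) were injected intracerebrally with 10^4 pfu ZIKV. Mock mice received 60 °C heat-inactivated virus. Saline or test compound (1 or 10 mg/kg, i.c.) was given at days 1, 3 and 5 post-infection. At day 6, 0.1 g brain was lysed in RIPA for NS2B western blot. The remaining brain had H&E and IHC (NS1, Ly6C), with infiltration quantified. Data are mean ± SD.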"}, "[6]": {"system": "ZIKV", "conditions": "plaque reduction assay; ref Chan et al., 2017; cited from earlier work"}, "[7]": {"system": "ZIKV", "conditions": "primary placental cells, dose range of 0.2 to 1 μM; ref Tabata et al., 2016; cited from earlier work"}}}
{"compound": "COc1cc(C=C2C(=O)N(c3ccccc3)C(=S)N(c3ccccc3)C2=O)cc(I)c1OCc1ccccc1Cl", "note": "[Compound 3, 5-(4-((2-chlorobenzyl)oxy)−3-iodo-5-methoxybenzylidene)−1,3-diphenyl-2-thioxodihydropyrimidine-4,6(1H,5H)-dione]", "values": [{"measurement": "inhibition of ZIKV replication (ZIKV RNA level)", "setting": "[1]", "result": "could significantly inhibit ZIKV replication"}, {"measurement": "EC50", "setting": "[1]", "result": 2.15, "unit": "µM"}, {"measurement": "inhibition mechanism", "setting": "[2]", "result": "non-competitive"}, {"measurement": "Kcat", "setting": "[2]", "result": 0.00013, "unit": "s⁻¹"}, {"measurement": "Vmax value", "setting": "[2]", "result": 0.040, "unit": "µmol/min"}, {"measurement": "CC50 at 48 h", "setting": "[3]", "result": "> 200", "unit": "µM"}, {"measurement": "IC50", "setting": "[4]", "result": 14, "unit": "µM"}, {"measurement": "protease activity inhibition efficacy in screening", "setting": "[4]", "result": "better protease activity inhibition efficacy than others"}]}
{"compound": "Oc1cccc(-c2c3nc(c(-c4cccc(O)c4)c4ccc([nH]4)c(-c4cccc(O)c4)c4nc(c(-c5cccc(O)c5)c5ccc2[nH]5)CC4)C=C3)c1", "note": "[Temoporfin, reference compound]", "values": [{"measurement": "Selectivity index (SI = CC50/EC50)", "setting": "[1]", "result": 30.53}, {"measurement": "EC50", "setting": "[1]", "result": 2, "unit": "µM"}, {"measurement": "CC50 at 48 h", "setting": "[3]", "result": 61.1, "unit": "µM"}, {"measurement": "IC50", "setting": "[4]", "result": 18.8, "unit": "µM"}]}
{"compound": "CCc1ccc(S(=O)(=O)/N=C2\\C=C(NS(=O)(=O)c3ccccc3)C(=O)c3ccccc32)cc1", "note": "[Compound 5, (E)−4-ethyl-N-(4-oxo-3-(phenylsulfonamido)naphthalen-1(4H)-ylidene)benzene sulfonamide]", "values": [{"measurement": "IC50", "setting": "[4]", "result": "> 100", "unit": "µM"}]}
{"compound": "CC(=O)Oc1ccc(C=C2C(=O)N(c3ccccc3)C(=S)N(c3ccccc3)C2=O)cc1", "note": "[Compound 1, 4-((4,6-dioxo-1,3-diphenyl-2-thioxotetrahydropyrimidin-5(2H)-ylidene)methyl)phenyl acetate]", "values": [{"measurement": "IC50", "setting": "[4]", "result": 63.4, "unit": "µM"}]}
{"compound": "Cc1ccc(S(=O)(=O)/N=C2\\C=C(NS(=O)(=O)c3ccccc3)C(=O)c3ccccc32)c(C)c1", "note": "[Compound 11, (E)−2,4-dimethyl-N-(4-oxo-3-(phenylsulfonamido)naphthalen-1(4H)-ylidene)benzenesulfonamide]", "values": [{"measurement": "IC50", "setting": "[4]", "result": "> 100", "unit": "µM"}]}
{"compound": "O=C1C(=Cc2cc(I)c(O)c(I)c2)C(=O)N(c2ccccc2)C(=S)N1c1ccccc1", "note": "[Compound 4, 5-(4‑hydroxy-3,5-diiodobenzylidene)−1,3-diphenyl-2-thioxodihydropyrimidine-4,6(1H,5H)-dione]", "values": [{"measurement": "IC50", "setting": "[4]", "result": "> 100", "unit": "µM"}]}
{"compound": "CC(C)c1ccc(S(=O)(=O)/N=C2/C=C(NS(=O)(=O)c3ccccc3)C(=O)c3ccccc32)cc1", "note": "[Compound 10, (Z)−4-isopropyl-N-(4-oxo-3-(phenylsulfonamido)naphthalen-1(4H)-ylidene)benzenesulfonamide]", "values": [{"measurement": "IC50", "setting": "[4]", "result": "> 100", "unit": "µM"}]}
{"compound": "Cc1ccc(NC(=O)COc2ccc(C=C3C(=O)N(c4ccccc4)C(=S)N(c4ccccc4)C3=O)cc2)cc1C", "note": "[Compound 9, N-(3,4-dimethylphenyl)−2-(4-((4,6-dioxo-1,3-diphenyl-2-thioxotetrahydropyrimidin-5(2H)-ylidene)methyl)phenoxy)acetamide]", "values": [{"measurement": "inhibition of ZIKV replication (ZIKV RNA level)", "setting": "[1]", "result": "could significantly inhibit ZIKV replication"}, {"measurement": "Selectivity index (SI = CC50/EC50)", "setting": "[1]", "result": 17.46}, {"measurement": "EC50", "setting": "[1]", "result": 3.52, "unit": "µM"}, {"measurement": "inhibition mechanism", "setting": "[2]", "result": "non-competitive"}, {"measurement": "Kcat", "setting": "[2]", "result": 0.000143, "unit": "s⁻¹"}, {"measurement": "Vmax value", "setting": "[2]", "result": 0.043, "unit": "µmol/min"}, {"measurement": "CC50 at 48 h", "setting": "[3]", "result": 61.5, "unit": "µM"}, {"measurement": "IC50", "setting": "[4]", "result": 14.2, "unit": "µM"}, {"measurement": "protease activity inhibition efficacy in screening", "setting": "[4]", "result": "better protease activity inhibition efficacy than others"}]}
{"compound": "Cc1ccc(S(=O)(=O)/N=C2\\C=C(NS(=O)(=O)c3ccccc3)C(=O)c3ccccc32)cc1", "note": "[Compound 7, (E)−4-methyl-N-(4-oxo-3-(phenylsulfonamido)naphthalen-1(4H)-ylidene)benzenesulfonamide]", "values": [{"measurement": "IC50", "setting": "[4]", "result": "> 100", "unit": "µM"}]}
{"compound": "COc1cc(C=C2C(=O)N(c3ccccc3)C(=S)N(c3ccccc3)C2=O)cc(Br)c1OCc1cccc2ccccc12", "note": "[Compound 2, 5-(3‑bromo-5‑methoxy-4-(naphthalen-1-ylmethoxy)benzylidene)−1,3-diphenyl-2-thioxodihydropyrimidine-4,6(1H,5H)-dione]", "values": [{"measurement": "IC50", "setting": "[4]", "result": 72.5, "unit": "µM"}]}
{"compound": "COc1cc(C=C2C(=O)N(c3ccc(C)cc3)C(=S)N(c3ccc(C)cc3)C2=O)cc(Br)c1O", "note": "[Compound 8, 5-(3‑bromo-4‑hydroxy-5-methoxybenzylidene)−2-thioxo-1,3-di-p-tolyldihydropyrimidine-4,6(1H,5H)-dione]", "values": [{"measurement": "inhibition of ZIKV replication (ZIKV RNA level)", "setting": "[1]", "result": "could significantly inhibit ZIKV replication"}, {"measurement": "EC50", "setting": "[1]", "result": 0.52, "unit": "µM"}, {"measurement": "inhibition mechanism", "setting": "[2]", "result": "non-competitive"}, {"measurement": "Kcat", "setting": "[2]", "result": 0.00015, "unit": "s⁻¹"}, {"measurement": "Vmax value", "setting": "[2]", "result": 0.045, "unit": "µmol/min"}, {"measurement": "CC50 at 48 h", "setting": "[3]", "result": "> 200", "unit": "µM"}, {"measurement": "IC50", "setting": "[4]", "result": 6.85, "unit": "µM"}, {"measurement": "protease activity inhibition efficacy in screening", "setting": "[4]", "result": "better protease activity inhibition efficacy than others"}, {"measurement": "survival (protection from lethal ZIKV infection)", "setting": "[5]; 1 mg/kg or 10 mg/kg on days 1, 3, 5, observed 6 days, vs saline", "result": "protected all ZIKV-infected suckling mice from lethal ZIKV infection"}, {"measurement": "clinical score (sickness)", "setting": "[5]; 1 mg/kg or 10 mg/kg on days 1, 3, 5, vs saline", "result": "a delay in the sickness induced by ZIKV infection"}, {"measurement": "Ly6C+ monocyte infiltration in brain tissue", "setting": "[5]; 6 dpi, vs saline-treated group", "result": "significantly less accumulated"}, {"measurement": "ZIKV NS1 level in brain tissue (IHC)", "setting": "[5]; 6 dpi, vs saline-treated group", "result": "significantly decreased"}, {"measurement": "ZIKV NS2B protein level in brain tissue (western blot)", "setting": "[5]; 6 dpi, vs saline-treated group", "result": "significantly decreased"}]}
{"compound": "Cc1cc(C)c(S(=O)(=O)/N=C2\\C=C(NS(=O)(=O)c3ccccc3)C(=O)c3ccccc32)cc1C", "note": "[Compound 6, (E)−2,4,5-trimethyl-N-(4-oxo-3-(phenylsulfonamido)naphthalen-1(4H)-ylidene)benzenesulfonamide]", "values": [{"measurement": "IC50", "setting": "[4]", "result": "> 100", "unit": "µM"}]}
{"compound": "CC(C)C[C@H]1C(=O)N2CCC[C@H]2[C@]2(O)O[C@](NC(=O)[C@@H]3C=C4c5cccc6[nH]c(Br)c(c56)C[C@H]4N(C)C3)(C(C)C)C(=O)N12", "note": "[bromocriptine]", "values": [{"measurement": "ZIKV-mediated plaque reduction", "setting": "[6]", "result": "~100", "unit": "%"}]}
{"compound": "duramycin", "values": [{"measurement": "block of ZIKV infection", "setting": "[7]", "result": "> 80", "unit": "%"}]}
